Here are results for two compounds from paper PMC7034278 (Neural Regeneration Research, 2019).

In assay [1] the test system is SK-N-SH human neuroblastoma cells. In words: Cell viability assay. Type of assay: cell-based. As to conditions: 250 μM H2O2, 2 h, in comparison with the vehicle control group. The method, boiled down:
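SK-N-SH neuroblastoma cells were seeded at 1 × 10^4 per well and exposed to 250 μM H2O2 for 2 h. They were then cultured a further 48 h; peptide arms received 20 μg/mL. CCK-8 reagent was added for 2 h at 37°C, and absorbance was read at 490 nm. Five repeats; mean ± SEM; one-way ANOVA with Bonferroni post-hoc test.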

Assay [2] concerns mouse cerebellar granule neurons. Kind of assay: Neurite outgrowth assay, H2O2-stressed cerebellar granule neurons. To be noted: 250 μM H2O2, 2 h, in comparison with the vehicle control group. Type of assay: cell-based. The method, boiled down:
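Primary cerebellar granule neurons from C57BL/6 mice were seeded at 2 × 10^4 cells on poly-D-lysine in Neurobasal A without B-27. They received 250 μM H2O2 for 2 h, then 24 h culture (peptide arms at 20 μg/mL). Cells were fixed in 4% formaldehyde and stained with crystal violet. Neurites at least one soma diameter long and free of cell contact were measured at 40×, about 50 cells per group. Three repeats.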

Assay [3] relates to neural cell adhesion molecule L1. Kind of assay: L1 immunofluorescence staining, H2O2-stressed SK-N-SH cells. Type of assay: cell-based, human. As to conditions: 250 μM H2O2, 2 h, in comparison with the control group. The method, boiled down: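 SK-N-SH cells were seeded at 1 × 10^4 per well, given 250 μM H2O2 for 2 h, then cultured 48 h (peptide arms at 20 μg/mL). Cells were fixed in 4% formaldehyde for 10 min and blocked with 10% donkey serum for 40 min. Anti-L1 mouse monoclonal (1:200) was applied overnight at 4°C, then Alexa 488 secondary (1:500) for 1 h, with DAPI mounting. Confocal L1 intensity was measured.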

For assay [4], the system named is SK-N-SH human neuroblastoma cells. To be noted: previous study; ref Zhang et al., 2017; cited from earlier work.
A further assay deals with Sambucus nigra lectin. In words: Competition ELISA. To be noted: by phage binding and competition ELISA. (An ELISA detects its analyte on a solid surface through an enzyme-linked reagent.)

Take `OO` [H2O2]: the “survival of SK-N-SH cells after H2O2 alone” value in assay [1] is on record as “reduced survival”. Moreover, the “neurite length after H2O2 alone” value in assay [2] was “reduced the lengths of neurites”. In addition, in assay [3], the “L1 expression after H2O2 alone” value is given as “reduced L1 expression”. In assay [4], the “cell viability of SK-N-SH cells in response to H2O2” value was “decreased in a dose- and time-dependent manner”.

As for H-PRHGKKPTNKRK-OH [mimetic peptide], the “affinity to Sambucus nigra lectin” value in the assay on Sambucus nigra lectin is recorded as “high affinity”.
